Inhibition data for 32 compounds are collected here from ChEMBL document CHEMBL2086366, “Chemical optimization of new ligands of the low-density lipoprotein receptor as potential vectors for central nervous system targeting” (J Med Chem, 2012).

*1 amine or outer side, *2 acyl side, *3 side chain or, on linkers, in order; H or OH if unused. Where a SMILES comes first, the peptide text is derived from it. Bridges are numbered along the chain shown (N, C = ends). [ ]: non-standard residue; d: D form. X1 = CSCC[C@@H](C(=O)[*:2])N(C[C@@H](CS[*:3])NC(C)=O)[*:1]

The target in one test is Low-density lipoprotein receptor (Homo sapiens) (UniProt P01130). The test is described as follows: Displacement of S-tagged Ac-DSGL[CMPRLRGC]cDPR-NH2 from human DsRed2-fused LDLR expressed in CHO cells at 10 uM after 1 hr by FRET assay. It is filed as cell-based. The procedure, abridged: (§1)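 CHO cells stably expressing hLDLR-DsRed2 (Ham-F12, 5% FBS, Geneticin) at 800 000 cells/well were incubated in triplicate with S-tagged reference peptide (10 μM) plus test peptide (10 μM) in Ham-F12/1% BSA, 1 h, 37 °C. Scrambled and untagged peptide controls were included; values are means of at least three points.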
Sequence of Low-density lipoprotein receptor (Homo sapiens) (P01130 whole entry, the tested form may be a part): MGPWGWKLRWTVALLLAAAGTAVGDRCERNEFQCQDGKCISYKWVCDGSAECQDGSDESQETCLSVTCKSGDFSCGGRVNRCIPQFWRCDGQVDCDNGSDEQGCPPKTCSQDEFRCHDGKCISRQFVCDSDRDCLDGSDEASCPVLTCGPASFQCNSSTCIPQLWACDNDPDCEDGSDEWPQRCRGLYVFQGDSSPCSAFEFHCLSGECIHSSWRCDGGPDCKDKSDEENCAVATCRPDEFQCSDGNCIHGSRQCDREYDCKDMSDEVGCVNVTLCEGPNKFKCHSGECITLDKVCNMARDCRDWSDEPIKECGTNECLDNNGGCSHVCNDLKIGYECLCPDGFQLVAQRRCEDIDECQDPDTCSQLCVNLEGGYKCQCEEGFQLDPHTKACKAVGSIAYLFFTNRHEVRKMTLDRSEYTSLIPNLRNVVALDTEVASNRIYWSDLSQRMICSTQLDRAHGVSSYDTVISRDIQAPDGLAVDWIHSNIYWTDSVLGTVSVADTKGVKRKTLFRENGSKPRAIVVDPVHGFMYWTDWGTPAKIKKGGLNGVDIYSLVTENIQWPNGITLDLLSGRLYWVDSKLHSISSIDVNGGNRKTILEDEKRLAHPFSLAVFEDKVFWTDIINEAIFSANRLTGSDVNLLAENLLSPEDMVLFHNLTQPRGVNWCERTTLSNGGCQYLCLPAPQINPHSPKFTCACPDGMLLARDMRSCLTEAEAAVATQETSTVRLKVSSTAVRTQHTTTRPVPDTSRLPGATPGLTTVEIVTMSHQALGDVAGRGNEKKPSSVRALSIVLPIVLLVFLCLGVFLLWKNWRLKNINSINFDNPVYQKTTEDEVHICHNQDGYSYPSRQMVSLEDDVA
For `CSCC[C@@H]1NC(=O)[C@@H](NC(C)=O)CSC[C@@H](C(N)=O)NC(=O)[C@H](CCCNC(=N)N)NC(=O)[C@@H]2CCCN2C1=O`, the inhibition was found to be 0%.
Still for that read-out and setting: as for `CSCC[C@@H]1NC(=O)[C@@H](NC(=O)[C@H](CC(C)C)NC(=O)CNC(=O)[C@H](CO)NC(=O)[C@H](CC(=O)O)NC(C)=O)CSSC[C@@H](C(=O)N[C@@H](CC(=O)O)C(=O)N2CCC[C@H]2C(=O)N[C@@H](CCCNC(=N)N)C(N)=O)NC(=O)CNC(=O)[C@H](C)NC(=O)[C@H](CC(C)C)NC(=O)[C@H](CCCNC(=N)N)NC(=O)[C@@H]2CCCN2C1=O` (Ac-DSGLCMPRLAGCDPR-NH2; disulfide 5-12), the figure is 2%; as for `CSCC[C@@H]1NC(=O)[C@@H](NC(=O)[C@H](CC(C)C)NC(=O)CNC(=O)[C@H](CO)NC(=O)[C@H](CC(=O)O)NC(C)=O)CSSC[C@@H](C(=O)N[C@@H](CC(=O)O)C(=O)N2CCC[C@H]2C(=O)N[C@@H](CCCNC(=N)N)C(N)=O)NC(=O)[C@H](C)NC(=O)[C@H](CCCNC(=N)N)NC(=O)[C@H](CC(C)C)NC(=O)[C@H](CCCNC(=N)N)NC(=O)[C@@H]2CCCN2C1=O` (Ac-DSGLCMPRLRACDPR-NH2; disulfide 5-12), 20%.
On the same count and under the same terms, as for `CSCC[C@H](NC(=O)[C@H](CS)NC(=O)[C@H](CC(C)C)NC(=O)CNC(=O)[C@H](CO)NC(=O)[C@H](CC(=O)O)NC(C)=O)C(=O)N1CCC[C@H]1C(=O)N[C@@H](CCCNC(=N)N)C(=O)N[C@@H](CC(C)C)C(=O)N[C@@H](CCCNC(=N)N)C(=O)NCC(=O)N[C@@H](CS)C(=O)N[C@@H](CC(=O)O)C(=O)N1CCC[C@H]1C(=O)N[C@@H](CCCNC(=N)N)C(N)=O`, the figure is 50%; as for `CSCC[C@@H]1NC(=O)[C@@H](NC(=O)[C@H](CC(C)C)NC(=O)CNC(=O)[C@H](CO)NC(=O)[C@H](CC(=O)O)NC(C)=O)CSSC[C@@H](C(=O)N[C@@H](CC(=O)O)C(=O)N2CCC[C@H]2C(=O)N[C@@H](C)C(N)=O)NC(=O)CNC(=O)[C@H](CCCNC(=N)N)NC(=O)[C@H](CC(C)C)NC(=O)[C@H](CCCNC(=N)N)NC(=O)[C@@H]2CCCN2C1=O` (Ac-DSGLCMPRLRGCDPA-NH2; disulfide 5-12), 55%.
Same read-out and setting: as for `CC(=O)N[C@@H](CC(=O)O)C(=O)N[C@@H](CO)C(=O)NCC(=O)N[C@@H](CC(C)C)C(=O)N[C@H]1CSSC[C@@H](C(=O)N[C@@H](CC(=O)O)C(=O)N2CCC[C@H]2C(=O)N[C@@H](CCCNC(=N)N)C(N)=O)NC(=O)CNC(=O)[C@H](CCCNC(=N)N)NC(=O)[C@H](CC(C)C)NC(=O)[C@H](CCCNC(=N)N)NC(=O)[C@@H]2CCCN2C(=O)[C@H](C)NC1=O` (Ac-DSGLCAPRLRGCDPR-NH2; disulfide 5-12), the figure is 0%; as for `CSCC[C@@H]1NC(=O)[C@@H](NC(=O)[C@H](CC(C)C)NC(=O)CNC(=O)[C@H](CO)NC(=O)[C@H](CC(=O)O)NC(C)=O)CSSC[C@@H](C(=O)N[C@@H](C)C(=O)N2CCC[C@H]2C(=O)N[C@@H](CCCNC(=N)N)C(N)=O)NC(=O)CNC(=O)[C@H](CCCNC(=N)N)NC(=O)[C@H](CC(C)C)NC(=O)[C@H](CCCNC(=N)N)NC(=O)[C@@H]2CCCN2C1=O` (Ac-DSGLCMPRLRGCAPR-NH2; disulfide 5-12), 70%; as for `CSCC[C@@H]1NC(=O)[C@@H](NC(=O)[C@H](C)NC(=O)CNC(=O)[C@H](CO)NC(=O)[C@H](CC(=O)O)NC(C)=O)CSSC[C@@H](C(=O)N[C@@H](CC(=O)O)C(=O)N2CCC[C@H]2C(=O)N[C@@H](CCCNC(=N)N)C(N)=O)NC(=O)CNC(=O)[C@H](CCCNC(=N)N)NC(=O)[C@H](CC(C)C)NC(=O)[C@H](CCCNC(=N)N)NC(=O)[C@@H]2CCCN2C1=O` (Ac-DSGACMPRLRGCDPR-NH2; disulfide 5-12), 64%.
The compound Ac-DSGLAMPRLRGCDPR-NH2 returned an inhibition of 0%.

The target is the same in another test. The test is described as follows: Displacement of S-tagged Ac-[cMPRLRGC]c-NH2 from human DsRed2-fused LDLR expressed in CHO cells at 10 uM after 1 hr by FRET assay. In kind it is cell-based. The procedure, abridged: as §1
For `CC(=O)N[C@@H]1CSSC[C@@H](C(N)=O)NC(=O)CNC(=O)[C@H](CCCNC(=N)N)NC(=O)[C@H](CC(C)C)NC(=O)[C@H](CCCNC(=N)N)NC(=O)[C@@H]2CCCN2C(=O)[C@H](Cc2cccs2)NC1=O`, the inhibition is 0%.
On the same count and under the same terms, under `CSCC[C@@H]1NC(=O)[C@H](NC(C)=O)CSSC[C@@H](C(N)=O)NC(=O)CNC(=O)[C@H](CCCN)NC(=O)[C@H](CC(C)C)NC(=O)[C@H](CCCNC(=N)N)NC(=O)[C@@H]2CCCN2C1=O` stands 0%.
Same read-out and setting: as for `COCC[C@@H]1NC(=O)[C@H](NC(C)=O)CSSC[C@@H](C(N)=O)NC(=O)CNC(=O)[C@H](CCCNC(=N)N)NC(=O)[C@H](CC(C)C)NC(=O)[C@H](CCCNC(=N)N)NC(=O)[C@@H]2CCCN2C1=O`, the figure is 0%; as for `CSCC[C@@H]1NC(=O)[C@H](NC(C)=O)CSSC[C@@H](C(N)=O)NC(=O)CNC(=O)[C@H](CCCNC(=N)N)NC(=O)[C@H](CC(C)C)NC(=O)[C@H](CCCN)NC(=O)[C@@H]2CCCN2C1=O`, 28%; as for `CSCC[C@@H]1NC(=O)[C@H](NC(C)=O)CSSC[C@@H](C(N)=O)NC(=O)CNC(=O)[C@H](CCCNC(=N)N)NC(=O)[C@H](CC(C)C)NC(=O)[C@H](CCCNC(=N)N)NC[C@@H]2CCCN2C1=O`, 0%.
The same measure, in the same setting: under `CSCC[C@@H]1NC(=O)[C@H](NC(C)=O)CSSC[C@@H](C(N)=O)NC(=O)CNC(=O)[C@H](CCCNC(=N)N)NC(=O)[C@H](CC(C)C)NC(=O)[C@H](CCCNC(=N)N)NC(=O)c2ccccc2NC1=O` stands 0%; under `CSCCC1NC(=O)[C@H](NC(C)=O)CNC(=O)C[C@@H](C(N)=O)NC(=O)CNC(=O)[C@H](CCCNC(=N)N)NC(=O)[C@H](CC(C)C)NC(=O)[C@H](CCCNC(=N)N)NC(=O)[C@@H]2CCCN2C1=O` (single isomer, unassigned), 12%; under `CSCC[C@H]1CN2CCC[C@H]2C(=O)N[C@@H](CCCNC(=N)N)C(=O)N[C@@H](CC(C)C)C(=O)N[C@@H](CCCNC(=N)N)C(=O)NCC(=O)N[C@H](C(N)=O)CSSC[C@@H](NC(C)=O)C(=O)N1`, 33%.
Compound `CSCC[C@@H]1NC(=O)[C@H](NC(C)=O)CSSC[C@@H](C(N)=O)NC(=O)CNC(=O)[C@H](CCCNC(=N)N)NC(=O)[C@H](CC(C)C)NC(=O)[C@H](CCCNC(=N)N)NC(=O)[C@@H]2c3ccccc3CCN2C1=O` registered an inhibition of 21%.
Still for that read-out and setting: under `CSCC[C@@H]1NC(=O)[C@H](NC(C)=O)Cc2cn(nn2)CC[C@@H](C(N)=O)NC(=O)CNC(=O)[C@H](CCCNC(=N)N)NC(=O)[C@H](CC(C)C)NC(=O)[C@H](CCCNC(=N)N)NC(=O)[C@@H]2CCCN2C1=O` stands 13%.
The same measure, in the same setting: as for `CC(=O)N[C@@H]1CSSC[C@@H](C(N)=O)NC(=O)CNC(=O)[C@H](CCCNC(=N)N)NC(=O)[C@H](CC(C)C)NC(=O)[C@H](CCCNC(=N)N)NC(=O)[C@@H]2CCCN2C(=O)[C@@H]2CSCN2C1=O`, the figure is 0%; as for `CSCC[C@@H]1NC(=O)[C@H](NC(C)=O)C/C=C\C[C@@H](C(N)=O)NC(=O)CNC(=O)[C@H](CCCNC(=N)N)NC(=O)[C@H](CC(C)C)NC(=O)[C@H](CCCNC(=N)N)NC(=O)[C@@H]2CCCN2C1=O`, 22%; as for `CSCC[C@@H]1NC[C@H](NC(C)=O)CSSC[C@@H](C(N)=O)NC(=O)CNC(=O)[C@H](CCCNC(=N)N)NC(=O)[C@H](CC(C)C)NC(=O)[C@H](CCCNC(=N)N)NC(=O)[C@@H]2CCCN2C1=O` (H-[X1]PRLRGC-NH2; disulfide 1-7), 37%.
With `CSCC[C@@H]1NC(=O)[C@H](NC(C)=O)CSSC[C@@H](C(N)=O)NC(=O)[C@@H](C)NC(=O)[C@H](CCCNC(=N)N)NC(=O)[C@H](CC(C)C)NC(=O)[C@H](CCCNC(=N)N)NC(=O)[C@@H]2CCCN2C1=O`, the inhibition was found to be 54%.
Still for that read-out and setting: under `CSCC[C@@H]1NC(=O)[C@H](NC(C)=O)CNC(=N)NC[C@@H](C(N)=O)NC(=O)CNC(=O)[C@H](CCCNC(=N)N)NC(=O)[C@H](CC(C)C)NC(=O)[C@H](CCCNC(=N)N)NC(=O)[C@@H]2CCCN2C1=O` stands 0%; under `CSCC[C@@H]1NC(=O)[C@H](NC(C)=O)CSSC[C@@H](C(N)=O)NC(=O)CNC(=O)[C@H](CCCNC(=N)N)NC(=O)[C@H](CC(C)C)NC[C@H](CCCNC(=N)N)NC(=O)[C@@H]2CCCN2C1=O`, 58%; under `CSCC[C@H](NC(=O)[C@H]1CSSC[C@H](N)C(=O)NCC(=O)N[C@@H](CCCNC(=N)N)C(=O)N[C@@H](CC(C)C)C(=O)N[C@@H](CCCNC(=N)N)C(=O)N2CCC[C@H]2C(=O)N1)C(=O)NC(C)=O`, 28%.
On to `CSCC[C@H](NC(=O)[C@@H]1CCCN1C(=O)[C@H]1CSSC[C@H](N)C(=O)NCC(=O)N[C@@H](CCCNC(=N)N)C(=O)N[C@@H](CC(C)C)C(=O)N[C@@H](CCCNC(=N)N)C(=O)N1)C(=O)NC(C)=O`, for which the inhibition came to 34%.
As for `CSCC[C@@H]1NC(=O)[C@H](NC(C)=O)CSSC[C@@H](C(N)=O)NC(=O)CNC(=O)[C@H](CCCNC(=N)N)NC(=O)[C@H](CC(C)C)NC(=O)[C@H](CCCNC(=N)N)NC(=O)CN(C)C1=O`, the inhibition was 22%.
Still for that read-out and setting: under `CSCC[C@@H]1NC(=O)C(NC(C)=O)CSCC(C(N)=O)NC(=O)CNC(=O)[C@H](CCCNC(=N)N)NC(=O)[C@H](CC(C)C)NC(=O)[C@H](CCCNC(=N)N)NC(=O)[C@@H]2CCCN2C1=O` (mixture of isomers) stands 41%; under `CSCC[C@@H]1NC(=O)[C@H](NC(C)=O)CSSC[C@@H](C(N)=O)NC(=O)CNC(=O)[C@H](CCCNC(=N)N)NC[C@H](CC(C)C)NC(=O)[C@H](CCCNC(=N)N)NC(=O)[C@@H]2CCCN2C1=O`, 40%.
The same measure, in the same setting: as for `CSCC[C@@H]1NC(=O)[C@H](NC(C)=O)CSSC[C@@H](C(N)=O)NC(=O)CNC(=O)[C@H](CCCN)NC(=O)[C@H](CC(C)C)NC(=O)[C@H](CCCN)NC(=O)[C@@H]2CCCN2C1=O`, the figure is 31%; as for `CSCC[C@H](NC(=O)[C@@H]1CCCN1C(=O)[C@@H](CCCNC(=N)N)[C@H]1CSSC[C@H](N)C(=O)NCC(=O)N[C@@H](CCCNC(=N)N)C(=O)N[C@@H](CC(C)C)C(=O)N1)C(=O)NC(C)=O`, 34%.
